Results collected from several papers.
Lines come from different studies, so protocols differ.
TRPC3: Short transient receptor potential channel 3 (TRPC3, Homo sapiens, UniProt Q13507)

| SMILES | target | assay | system | setting | quantity | result |
| --- | --- | --- | --- | --- | --- | --- |
| CNc1ncc2c(/C=C/C(=O)N3CCC(OC)CC3)nn(Cc3cccc(C(F)(F)F)c3)c2n1 | Tyrosine-protein kinase Fgr (FGR, Homo sapiens, UniProt P09769) | enzyme activity, inhibitor, radiometric | – | 1 µM | remaining activity | 90% |
| CCNC(=O)c1cnn(-c2ccc(-n3ccc(Cl)c(Cl)c3=O)cc2)c1C(F)(F)F | TRPC3 | ion current, inhibitor, patch clamp | HEK293 | 10 µM | inhibition | 95.7% |
| COc1cc(-c2cncc3c2CN(C)Cc2cc(N4CCNCC4)ccc2-3)cc(OC)c1OC | Interferon-induced, double-stranded RNA-activated protein kinase (EIF2AK2, Homo sapiens, UniProt P19525) | enzyme activity, inhibitor | – | 1 µM | remaining activity | 102% |
| CCOC(=O)c1cnn(-c2ccc(NC(=O)C(Cl)=C(Cl)Cl)cc2)c1C(F)(F)F | TRPC3 | ion current, inhibitor, patch clamp | HEK293 | 10 µM | inhibition | 88.6% |
| C=CC(=O)Nc1ccccc1C(=O)Nc1ccc(C#Cc2ccc(OC)cc2)nn1 | Fibroblast growth factor receptor 1 (FGFR1, Homo sapiens, UniProt P11362) | enzyme activity, inhibitor, radiometric | – | 1 µM | inhibition | 3% |
| COc1ccc(CNC(=O)c2cc3c(cc2[N+](=O)[O-])OCO3)cc1 | Myeloperoxidase (MPO, Homo sapiens, UniProt P05164) | enzyme activity, inhibitor | – | 5 µM | inhibition | > 50% |
| C=CC(=O)N1C[C@@H](n2nc(C#Cc3c(F)cc4c(ncn4C4CC4)c3F)c(C(N)=O)c2NC)C[C@@H]1COC | Serine/threonine-protein kinase 10 (STK10, Homo sapiens, UniProt O94804) | enzyme activity, inhibitor, mobility shift | – | 1 µM | inhibition | 64.6% |
| Cc1cc([C@@H](C)Nc2ccccc2C(=O)O)c2nc(N3CCC(F)(F)CC3)c(C#N)c(=O)n2c1 | MAP kinase-interacting serine/threonine-protein kinase 2 (MKNK2, Homo sapiens, UniProt Q9HBH9) | binding, competition with immobilised ligand | – | 10 µM | remaining binding | 100% |
| C=CC(=O)N1CCC(COCC(=O)N2CCN(c3nc(-c4cnc(N)nc4C(F)F)nc(N4CCOC[C@@H]4C)n3)CC2)CC1 | Serine/threonine-protein kinase WNK4 (WNK4, Homo sapiens, UniProt Q96J92) | binding, competition with immobilised ligand | – | 1 µM | remaining binding | 46% |
| CCNC(=O)c1cn(-c2ccc(-n3ccc(Cl)c(Cl)c3=O)cc2)nc1C(F)(F)F | TRPC3 | ion current, inhibitor, patch clamp | HEK293 | 10 µM | inhibition | > 90% |
